Assay results as given in ChEMBL document CHEMBL1123420, “Synthesis and toxicity toward nigrostriatal dopamine neurons of 1-methyl-4-phenyl-1,2,3,6-tetrahydropyridine (MPTP) analogues” (1986).

Assays:
Type in all cases: functional
Mus musculus [1] = experiment: DOPAC content in mice striata was evaluated after 1 day of administration of compound
Method in brief: (§1)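 Male Swiss mice (25–40 g) dosed ip, 0.072 mmol/kg on days 1 and 2, then 0.142 mmol/kg on days 3–12. Drugs were given as 0.14 M solutions in normal saline and stored at 5 °C; saline-injected controls. Mice killed 1 day after the last injection. Striata weighed, homogenized, Sephadex-separated, then DA, DOPAC and HVA measured by HPLC-EC in μg/g tissue as mean ± error.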

Mus musculus [2] = experiment: Dopamine content in mice striata was evaluated after 1 day of administration of compound; method in brief: as §1
Mus musculus [3] = experiment: Dopamine content in mice striata was evaluated after 9 days of administration of compound
Method in brief: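 Ip regimen in male Swiss mice (25–40 g): 0.072 mmol/kg on days 1–2, then 0.142 mmol/kg on days 3–12, from 0.14 M saline solutions; saline controls; n=5 per group. Animals killed 9 days after the final injection. Striatal DA measured by HPLC-EC after homogenization and Sephadex cleanup, reported in μg/g tissue.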

Mus musculus [4] = experiment: HVA content in mice striata was evaluated after 1 day of administration of compound; method in brief: as §1

SMILES: CN1CC=C(c2ccccc2)CC1.Cl
- Content (Mus musculus [1]): 0.31 ug (g of tissue)-1
- Content (Mus musculus [2]): 3.16 ug (g of tissue)-1
- Content (Mus musculus [3]): 4.34 ug (g of tissue)-1
- Content (Mus musculus [4]): 0.61 ug (g of tissue)-1

SMILES: CC1=C(c2ccccc2)CCN(C)C1.Cl
- Content (Mus musculus [1]): 1.22 ug (g of tissue)-1
- Content (Mus musculus [2]): 13.68 ug (g of tissue)-1
- Content (Mus musculus [3]): 13.85 ug (g of tissue)-1
- Content (Mus musculus [4]): 1.26 ug (g of tissue)-1

SMILES: CN1CC=C(c2ccccc2)C(C)(C)C1.Cl
- Content (Mus musculus [1]): 1.31 ug (g of tissue)-1
- Content (Mus musculus [2]): 17.28 ug (g of tissue)-1
- Content (Mus musculus [3]): 17.28 ug (g of tissue)-1
- Content (Mus musculus [4]): 1.39 ug (g of tissue)-1

SMILES: CC1CN(C)CC=C1c1ccccc1.Cl (stereo not drawn)
- Content (Mus musculus [1]): 1.11 ug (g of tissue)-1
- Content (Mus musculus [2]): 13.21 ug (g of tissue)-1
- Content (Mus musculus [3]): 13.35 ug (g of tissue)-1
- Content (Mus musculus [4]): 1.14 ug (g of tissue)-1

SMILES: CC1=C(c2ccccc2)CC(C)N(C)C1.O=C(O)/C=C/C(=O)O (stereo not drawn)
- Content (Mus musculus [1]): 1.18 ug (g of tissue)-1
- Content (Mus musculus [2]): 15.22 ug (g of tissue)-1
- Content (Mus musculus [3]): 14.49 ug (g of tissue)-1
- Content (Mus musculus [4]): 1.27 ug (g of tissue)-1

SMILES: CN(C)C/C=C/c1ccccc1.Cl
- Content (Mus musculus [1]): 1.37 ug (g of tissue)-1
- Content (Mus musculus [2]): 13.6 ug (g of tissue)-1
- Content (Mus musculus [3]): 14.56 ug (g of tissue)-1
- Content (Mus musculus [4]): 1.11 ug (g of tissue)-1

SMILES: CC1CN(C)C(C)C=C1c1ccccc1.Cl (stereo not drawn)
- Content (Mus musculus [1]): 1.36 ug (g of tissue)-1
- Content (Mus musculus [2]): 14.42 ug (g of tissue)-1
- Content (Mus musculus [3]): 14.65 ug (g of tissue)-1
- Content (Mus musculus [4]): 1.39 ug (g of tissue)-1
